From ChEMBL document CHEMBL1132197, “Stereospecific synthesis, structure-activity relationship, and oral bioavailability of tetrahydropyrimidin-2-one HIV protease inhibitors” (J Med Chem, 1999)

Key:
[1] = The maximum plasma concentration (Cmax) is the observed peak plasma concentration after an oral dose on rat; type: ADME, organism-based; set-up: route oral
How it was run: (§1)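 Rats dosed orally in groups at 10 mg/kg, in a formulation of propylene glycol, poly(ethylene glycol) 400 and water. Cmax is the observed peak plasma concentration after the oral dose.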

MT2 = assay: Antiviral activity by measuring its effect on the accumulation of viral RNA transcripts on infection of MT-2 cells with HIV-1 RF.; type: functional; conditions: Homo sapiens
How it was run: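 Viral RNA transcript accumulation read 3 days after HIV-1 RF infection of MT-2 cells. IC90 is the concentration cutting viral RNA by 90% versus an untreated infected culture. TC50 came from MTT dye reduction in uninfected MT-2 cultures grown 3 days with compound.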

[2] = biological target: Human immunodeficiency virus type 1 protease (Human immunodeficiency virus 1, UniProt Q72874); assay: Inhibition constant of HIV protease inhibitors
How it was run: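 HIV protease (HIVPR) inhibition constant was determined by monitoring cleavage of a fluorescent peptide substrate, with products separated and quantified by HPLC.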

[3] = The maximum plasma concentration (Cmax) is the observed peak plasma concentration after an oral dose on dog.; type: ADME, organism-based, Canis lupus familiaris; set-up: route oral
[4] = The maximum plasma concentration (Cmax) is the observed peak plasma concentration after an oral dose on rat.; type: ADME, organism-based; set-up: route oral; how it was run: as §1

Compound | Cmax [1] [nM] | IC90 (MT2) [nM] | Ki [2] [nM] | Cmax [3] [nM] | Cmax [4] [nM]
O=C1N(Cc2cccc(-c3cc[nH]n3)c2)[C@H](CCc2ccccc2)[C@@H](O)[C@@H](Cc2ccccc2)N1Cc1cccc(-c2cc[nH]n2)c1 | 160 | 22 | 0.1 |  | 
O=C1N(Cc2cccc(CO)c2)[C@H](CCc2ccccc2)[C@@H](O)[C@@H](Cc2ccccc2)N1Cc1cccc(CO)c1 | 240 | 109 |  |  | 
CC(=O)c1cccc(CN2C(=O)N(Cc3cccc(C(C)=O)c3)[C@H](Cc3ccccc3)[C@H](O)[C@H]2CCc2ccccc2)c1 | 180 | 49 | 0.91 |  | 
O=C1N(Cc2ccc3[nH]ncc3c2)[C@H](CCc2ccccc2)[C@@H](O)[C@@H](Cc2ccccc2)N1Cc1ccc2[nH]ncc2c1 |  |  | 0.02 | 250 | 
Nc1cccc(CN2C(=O)N(Cc3cccc(N)c3)[C@H](Cc3ccccc3)[C@H](O)[C@H]2CCc2ccccc2)c1 | 1000 | 365 |  |  | 
O=C1N(Cc2cccc(O)c2)[C@H]([C@@H](F)Cc2ccccc2)[C@@H](O)[C@@H](Cc2ccccc2)N1Cc1cccc(O)c1 |  | 2100 | 12 |  | 250
